In the library only some 2.3% were active in any assay of this set; here they are far more common.
TAAR1 antag: human TAAR1 antagonists, primary screen, Fluo-8 calcium fluorescence, CHO RD-HGA16 cells. antagonist. inhibition, % at 3 µM. hit rate 1.5% among 360,000. Trace amine-associated receptor 1 (Homo sapiens), Q96RJ0;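 active = inhibition above a per-plate cutoff, the mean inhibition of test compounds on that plate plus 3 SD, cut at about 49% in these data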;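 note: 0% = DMSO plus EC80 beta-PEA response and 100% = DMSO alone without agonist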
Target sequence (Q96RJ0 whole entry, looked up): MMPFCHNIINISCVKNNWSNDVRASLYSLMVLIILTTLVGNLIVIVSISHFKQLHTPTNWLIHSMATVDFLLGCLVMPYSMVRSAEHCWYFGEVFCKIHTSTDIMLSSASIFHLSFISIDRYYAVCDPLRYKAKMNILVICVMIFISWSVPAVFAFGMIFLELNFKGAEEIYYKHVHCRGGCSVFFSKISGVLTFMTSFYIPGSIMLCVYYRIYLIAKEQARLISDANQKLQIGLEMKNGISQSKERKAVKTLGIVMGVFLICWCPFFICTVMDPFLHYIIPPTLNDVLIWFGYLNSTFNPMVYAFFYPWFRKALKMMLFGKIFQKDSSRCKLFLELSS
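Assay system: RD-HGA16 CHO cells with stable hTAAR1 and Gα16 / Reagent: EC80 β-phenethylamine stimulus / Doses: 3 µM, single point / Timing: dye loading 75 min at 37 °C, then 30 min room temperature / Measured by: Fluo-8 intracellular calcium dye fluorescence, real-time kinetic reads / Controls: vehicle wells and EC80 agonist wells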
V1aR counter: agonists of human V1a receptor, primary screen, counter-screen for OXTR agonist project, fluorescence, CHO-V1R cells; activation, % at 3 µM; Fluo-8 calcium fluorescence, agonist mode; 0% DMSO, 100% 3 nM vasopressin; Vasopressin V1a receptor (Homo sapiens), P37288; hit rate 0.25% among 320,000;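 active = activation above the mean activation of all tested compounds plus 3 SD, per screening run, cut at about 20% in these data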;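 note: signal is peak over basal fluorescence ratio across a 100 second FLIPR read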
OXTR ag: human OXTR agonists, primary screen, fluorescence, CHO-OTR cells, Fluo-8 calcium; activation, % at 3 µM; Oxytocin receptor (Homo sapiens), P30559; hit rate 0.32% among 320,000; Fluo-8 calcium fluorescence; normalized: DMSO 0%, oxytocin 100%;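 active = activation above the mean of all tested compounds plus 3 SD, cutoff set per screening run, cut at about 20% in these data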;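 note: peak over basal fluorescence ratio from a 100 s FLIPR kinetic read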
Target sequence (P30559 whole entry, looked up): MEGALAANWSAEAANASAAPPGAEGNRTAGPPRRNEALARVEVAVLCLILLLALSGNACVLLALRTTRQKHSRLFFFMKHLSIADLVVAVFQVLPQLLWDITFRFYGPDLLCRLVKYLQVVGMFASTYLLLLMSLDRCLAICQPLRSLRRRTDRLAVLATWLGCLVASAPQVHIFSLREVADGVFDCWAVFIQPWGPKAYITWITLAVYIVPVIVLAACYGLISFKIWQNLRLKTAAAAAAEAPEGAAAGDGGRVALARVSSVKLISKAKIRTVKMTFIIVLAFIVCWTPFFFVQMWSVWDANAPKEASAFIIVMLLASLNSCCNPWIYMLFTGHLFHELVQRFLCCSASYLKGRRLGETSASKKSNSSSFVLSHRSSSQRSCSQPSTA
OXTR potentiator: human OXTR potentiators, primary screen, fluorescence, CHO-OTR cells, Fluo-8 calcium; Fluo-8 calcium fluorescence, potentiator mode; 0% = oxytocin EC15, 100% = EC100; Oxytocin receptor (Homo sapiens), P30559; activation, % at 3 µM; hit rate 0.061% among 320,000;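 active = activation above that plate's cutoff, the mean activation of tested compounds plus 3 SD, cut at about 6.6% in these data, passing the limit was not always enough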;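 note: 100% uses oxytocin at 75 nM as the full agonist control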
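assay system = CHO-OTR cells, human receptor | schedule = compound 6 min at room temperature before oxytocin, 100 s read | detection = Fluo-8 intracellular calcium fluorescence, ex 470-495, em 515-575 nm | evaluation = normalized max/min fluorescence ratio, % activation | control set = EC15 oxytocin alone as 0%, 75 nM oxytocin (EC100) as 100%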
TAAR1 ag: human TAAR1 agonists, primary screen, Fluo-8 calcium fluorescence, CHO RD-HGA16 cells. Trace amine-associated receptor 1 (Homo sapiens), Q96RJ0. vehicle wells 0%, saturating PEA agonist 100%. activation, % at 3 µM. hit rate 0.99% among 360,000. AID 624467, 2012;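 active = activation above the mean activation of all test compounds in the run plus 3 SD, cut at about 38% in these data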
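Test system: RD-HGA16 (CHO) cells co-expressing Gα16 and hTAAR1 / Benchmarks: DMSO vehicle as 0%, PEA at EC100 as 100% / Repeats: no replicates (n 1) / Measure: % activation from peak over basal fluorescence ratio, DMSO-to-PEA scaled / Timing: 17-24 h plating, Fluo-8 75 min 37 °C, 30 min RT / Technique: kinetic Fluo-8 calcium fluorescence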
TAAR1 ag confirm: human TAAR1 agonists, retest of hits, confirmation, Fluo-8 calcium fluorescence, CHO RD-HGA16 cells; shares compounds with TAAR1 ag; scaled: DMSO 0%, maximal phenethylamine 100%; activation, % at 3 µM; hit rate 82% among 2,400; AID 651783, 2012;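 active = activation above a cutoff set at the run's mean compound activation plus 3 SD, cut at about 39% in these data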
Ga16 ag counter: nonselective calcium mobilization agonists, CHO-Ga16 cells, counter-screen for hTAAR1 agonist project, cell-based, fluorescence, CHO-Ga16 parental line; AID 651787, 2012; activation, % at 3 µM; Fluo-8 calcium fluorescence; normalized to maximal ATP response, DMSO zero; shares compounds with TAAR1 ag; hit rate 50% among 2,400;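 active = activation above the run cutoff, the mean activation over all tested wells plus 3 SD, cut at about 12% in these data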;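 note: 0% = DMSO wells and 100% = maximal ATP response on the peak over basal ratio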
TAAR1 desens: TAAR1 desensitization by agonist hits, confirmation, counter-screen for TAAR1 agonist project, cell-based, fluorescence, tachyphylaxis. inhibition, % at 3 µM. CHO RD-HGA16 hTAAR1, Fluo-8 calcium, beta-PEA response inhibition. hit rate 46% among 2,400. shares compounds with TAAR1 ag;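 active = inhibition above the run cutoff, the mean inhibition of all test compounds plus 3 SD, cut at about 49% in these data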;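 note: beta-PEA stimulus applied at its EC80; loss of beta-PEA calcium signal after compound pretreatment read as receptor desensitization; 0% = DMSO with beta-PEA at EC80 and 100% = DMSO alone without agonist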
Ga16 nonsel ant: inhibition of ATP-evoked calcium response in CHO-Ga16 cells, counter-screen for TAAR1 agonist project, cell-based, fluorescence; shares compounds with TAAR1 ag; CHO-Ga16 ATP-induced calcium, Fluo-8 fluorescence; inhibition, % at 3 µM; hit rate 39% among 2,400; AID 651952, 2012;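 active = inhibition above the plate's mean compound inhibition plus 3 SD, computed per plate, cut at about 22% in these data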;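 note: 0% = EC80 ATP with DMSO and 100% = DMSO wells without ATP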
Active calls of the source: *.

Results for O=C(NCc1ccncc1)[C@@H]1CCCN1C(=O)[C@@H]1CCCN1C(=O)c1ccccc1Cl ?
TAAR1 antag: 10; TAAR1 ag: 1

Results for Cc1ccccc1NC(=O)CC1SC(=O)N(c2ccccc2)C1=O (configuration not stated) ?
TAAR1 antag: -7; V1aR counter: 1; OXTR ag: 0; OXTR potentiator: -12; TAAR1 ag: 50*; TAAR1 ag confirm: 17; Ga16 ag counter: 2; TAAR1 desens: 14; Ga16 nonsel ant: 11

How did O=C(Cc1ccccc1)Nc1ccc(NC(=O)c2ccccc2)nc1 do in these assays?
TAAR1 antag: 3; V1aR counter: 0; OXTR ag: -1; OXTR potentiator: -1; TAAR1 ag: 53*; TAAR1 ag confirm: 64*; Ga16 ag counter: 2; TAAR1 desens: 31; Ga16 nonsel ant: 12

How did O=C1CCC([N+](=O)[O-])C(c2cc3c(cc2Cl)OCO3)N1 (configuration not stated) do in these assays?
TAAR1 antag: -4; V1aR counter: 0; OXTR ag: 0; OXTR potentiator: -5; TAAR1 ag: 3

Results for CN(C)CCCN(C(=O)c1ccc(S(=O)(=O)N2CCCCCC2)cc1)c1nc2ccc(F)cc2s1 ?
TAAR1 antag: 16; V1aR counter: 12; OXTR ag: 6; OXTR potentiator: -4; TAAR1 ag: 67*; TAAR1 ag confirm: 68*; Ga16 ag counter: 30*; TAAR1 desens: 38; Ga16 nonsel ant: 20

How did c1ccc(CCNc2c3c(nc4ncnn24)CCC3)cc1 do in these assays?
TAAR1 antag: 9; V1aR counter: 5; OXTR ag: 7; OXTR potentiator: -12; TAAR1 ag: 62*; TAAR1 ag confirm: 90*; Ga16 ag counter: 7; TAAR1 desens: 38; Ga16 nonsel ant: 6

What do the screens show for `Cc1cc(Nc2ccc(Cl)cc2)nc(N)n1`?
TAAR1 antag: 16; V1aR counter: 0; OXTR ag: -1; OXTR potentiator: -8; TAAR1 ag: 53*; TAAR1 ag confirm: 61*; Ga16 ag counter: 1; TAAR1 desens: 37; Ga16 nonsel ant: 6

How did COC(=O)C1=CN(c2ccc3c(c2)OCO3)C(N)=C(C#N)C1c1cccc(F)c1 (configuration not stated) do in these assays?
TAAR1 antag: 1; TAAR1 ag: 2

What do the screens show for `O=C(Nc1ccc(Cl)c(S(=O)(=O)N2CCOCC2)c1)c1ccccn1`?
TAAR1 antag: 20; V1aR counter: 0; OXTR ag: 1; OXTR potentiator: -10; TAAR1 ag: 8

How did Cc1nc2sc(C(c3ccco3)N3CCc4ccccc4C3)c(O)n2n1 (configuration not stated) do in these assays?
TAAR1 antag: 54*; V1aR counter: 1; OXTR ag: 0; OXTR potentiator: -7; TAAR1 ag: 76*; TAAR1 ag confirm: 96*; Ga16 ag counter: 8; TAAR1 desens: 70*; Ga16 nonsel ant: 4

Results for CC1(C)CC(=O)C=C(c2ccccc2-c2cccc(C(N)=O)c2)C1=O ?
TAAR1 antag: -4; TAAR1 ag: 1

What do the screens show for `Cc1ccc(-c2nc3c(Cl)cc(Cl)cc3c(=O)n2O)cc1`?
TAAR1 antag: 39; V1aR counter: 66*; OXTR ag: 23*; OXTR potentiator: -21; TAAR1 ag: 80*; TAAR1 ag confirm: 49*; Ga16 ag counter: 52*; TAAR1 desens: 19; Ga16 nonsel ant: 18

What do the screens show for `CCOC(=O)c1cccc(S(=O)(=O)N(CCO)Cc2cc3cc(OC)ccc3[nH]c2=O)c1`?
V1aR counter: 0; OXTR ag: 0; OXTR potentiator: 2

What do the screens show for `O=C(COC(=O)/C=C/c1ccco1)NCc1ccco1`?
TAAR1 antag: 16; V1aR counter: 0; OXTR ag: -1; OXTR potentiator: -2; TAAR1 ag: 1

What do the screens show for `CSc1ccccc1NC(=O)CN(C)C(=O)CNC(=O)c1ccc(Oc2ccccc2)cc1`?
TAAR1 antag: 10; TAAR1 ag: 5

Results for CCN(Cc1ccccc1)C(=O)Nc1c(Cl)cccc1Cl ?
TAAR1 antag: -15; TAAR1 ag: -1

Results for C[C@H](CO)N1C[C@H](C)[C@H](CN(C)C(=O)C2CCCCC2)OCc2cnnn2CCCC1=O ?
TAAR1 antag: -4; TAAR1 ag: 4

What do the screens show for `O=C(Cn1cnc2c(oc3ccccc32)c1=O)NCCc1ccccc1`?
V1aR counter: 1; OXTR ag: 1; OXTR potentiator: -5; Ga16 ag counter: 2; Ga16 nonsel ant: 1

Results for CCCCc1c(-c2ccccc2OC)ncn1Cc1ccc(OC)c(Cl)c1 ?
TAAR1 antag: -6; TAAR1 ag: 6

What do the screens show for `Nc1nc(Nc2cccc(F)c2)nc2ccccc12`?
TAAR1 antag: 82*; V1aR counter: 0; OXTR ag: 0; OXTR potentiator: -11; TAAR1 ag: 98*; TAAR1 ag confirm: 91*; Ga16 ag counter: 5; TAAR1 desens: 94*; Ga16 nonsel ant: 6
